PMI act: increases human mannose-6-phosphate isomerase activity | purified human PMI, coupled resazurin fluorescence, 20 min; hits give high values; 1 = vehicle control, 0 substrate-free wells | AID 1214 | P34949 | 0.005% of 190,000 active | activation factor at 20 µM;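 active = activation factor of 2 or more at 20 µM, relative to plate controls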
Target sequence (P34949 whole entry, looked up): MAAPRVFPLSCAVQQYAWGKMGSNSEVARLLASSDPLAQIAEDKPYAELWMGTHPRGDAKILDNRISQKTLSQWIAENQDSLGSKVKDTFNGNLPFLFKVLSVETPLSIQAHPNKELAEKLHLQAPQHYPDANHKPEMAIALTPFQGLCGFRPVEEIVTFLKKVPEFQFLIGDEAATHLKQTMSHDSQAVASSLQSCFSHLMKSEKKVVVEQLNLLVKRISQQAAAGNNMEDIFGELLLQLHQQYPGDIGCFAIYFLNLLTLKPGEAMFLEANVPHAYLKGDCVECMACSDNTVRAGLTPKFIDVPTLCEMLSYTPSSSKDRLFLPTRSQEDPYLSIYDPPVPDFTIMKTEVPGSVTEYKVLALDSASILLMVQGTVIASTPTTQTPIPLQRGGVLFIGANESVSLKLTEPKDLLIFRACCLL
p47phox inh: inhibitors of human p47phox binding; P14598; p47phox/p22phox peptide binding, fluorescence polarization, 2 h; inhibition, % at 24.7 µM; 0.53% of 220,000 active;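 active = inhibition above about 30%, limit read from the data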
PMI act hi M6P: activators of human phosphomannose isomerase at near-saturating mannose 6-phosphate | P34949 | coupled PMI enzyme assay, resazurin fluorescence, 20 min; hits give high values; 1 = untreated enzyme, 0 = substrate-free blank | activation factor at 20 µM | 0.34% of 190,000 active;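 active = activation factor of 2 or more at 20 µM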
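Test system: Human PMI in coupled enzyme assay | Input: 15 ng/mL PMI | Medium: HEPES-buffered pH 7.4 with magnesium and detergent | Compound: One concentration, 20 µM, in 1% DMSO | Incubation: Enzyme reaction with compound 20 min at room temperature | Detection: Diaphorase-driven resazurin-to-resorufin fluorescence, excitation 544, emission 590 nm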
HMGR II inh: E. faecalis class II HMG-CoA reductase inhibition. 0.41% of 190,000 active. purified E. faecalis HMGR, NADPH absorbance 340 nm kinetic. inhibition, % at 10 µM;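 active = inhibition above a set limit, the median over all tested compounds plus 3 SD, cut at about 9.5% in these data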;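 also: enzyme runs in reverse so mevalonate oxidation gives rising NADPH absorbance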
Diaphorase act: diaphorase activation or chemical reduction counter-screen; AID 1229; activation factor at 20 µM; Diaphorase/resazurin coupled assay, resorufin fluorescence, 16 min; hits give high values; 1 = vehicle wells, 0 = NADH-free wells; 0.005% of 190,000 active;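 active = diaphorase activity raised at least twofold by the compound at 20 µM; inactive = activation factor below 2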
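Test system: Clostridium kluyveri diaphorase, purified enzyme; input: enzyme 0.07 U/mL final; buffer or medium: 50 mM HEPES pH 7.4 with 4.542 mM MgCl2, 0.005% Tween 20; also added: 0.114 mM NADH and 0.1 mM resazurin, final amounts; schedule: 16 min enzyme reaction, ambient temperature; technique: fluorescence of resorufin, 544 nm excitation, 590 nm emission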
Redox H2O2 prof: compounds producing H2O2 with reducing agent – biochemical, NIH compound library profiling, artefact control for MLSCN library redox annotation, primary screen. DTT-dependent redox cycling H2O2, phenol red/HRP absorbance; 100% = 100 µM peroxide control, 0% = buffer. 0.03% of 200,000 active. activation, % at 10 µM;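 active = activation of at least 50% relative to the plate's high and low controls in the primary single-dose screen; inactive = activation below 50%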;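 also: compound incubated with DTT at 0.8 mM final as the reducing agent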
A number is an active result; n = inactive; x = no result shown; + = active, no number. In the library only some 1.2% were active in any assay of this set; here they are far more common.

SMILES	PMI act	p47phox inh	PMI act hi M6P	HMGR II inh	Diaphorase act	Redox H2O2 prof
CC(/C=N/NC(=O)c1cc(-c2cccnc2)nc2c1c(C)nn2-c1ccccc1)=C\c1ccccc1	n	n	n	n	n	n
C=CCN(C(=O)C1=NN(C2CCS(=O)(=O)C2)C(=O)CC1)c1nc(-c2ccc([N+](=O)[O-])cc2)cs1 (stereo not given)	n	n	n	n	n	n
NS(=O)(=O)c1cccc(NC(=O)COC(=O)C2CCCCC2)c1	n	n	n	11.1	n	n
CC(C)CCNC(=O)CNC(=S)N(Cc1ccccc1)Cc1cccnc1	n	n	n	n	n	n
CCc1n[nH]c(=O)n1Cn1c(CC)n[nH]c1=O	n	37	n	n	n	n
COc1ccc(C2C(C#N)=C(N)Oc3cc4c(cc32)OCO4)cc1 (stereo not given)	n	64	n	n	n	n
O=C(CNCc1ccco1)Nc1ccc(N2CCCCCC2)cc1	n	n	n	11	n	n
COc1ccc(/C=C/C(=O)c2ccc(NC3=NCCCS3)cc2)cc1OC	n	n	n	10	n	n
COc1ccc(-c2c(C)n([O-])c3c([n+]2=O)CCCCC3)cc1OC	n	n	n	n	n	n
CCCc1cc(=O)n(-c2nc3ccccc3s2)[nH]1	x	n	x	x	x	x
Cc1ccc(C(=O)O/N=C2\CCSc3ccc(C)cc32)cc1	n	n	n	n	n	n
CCOC(=O)C1=C(C)OC(N)=C(C#N)C1c1cc(C)sc1C (stereo not given)	n	n	n	n	n	n
CCC(C)(C)NC(=O)C(c1cccnc1)N(C(=O)c1csnn1)c1ccccc1 (stereo not given)	n	n	n	n	n	n
CC(c1ccon1)N(C)C(=O)CCc1nnc(C2(c3ccc(Cl)cc3)CCC2)o1 (stereo not given)	n	n	n	n	n	n
CCOC(=O)c1ccc(N2Cc3ccccc3C2=NC(=O)c2cccs2)cc1	n	n	n	n	n	n
Cc1cccc(Nc2nnc(SCC(=O)N(C)C3CCS(=O)(=O)C3)s2)c1C (stereo not given)	n	n	n	n	n	n
CC(C)Cc1c2c([nH]c(=S)c1C#N)CCCC2	n	n	2	n	n	n
O=C(CN1CCN(Cc2cccc(Cl)c2)C1=O)NCc1ccccn1	n	n	n	n	n	n
C#CCOCCOCCOCCNc1nc(N2CCN(C(=O)[C@H](Cc3ccc(O)cc3)n3cc([C@@H](N)C(C)CC)nn3)CC2)nc(N2CCN(C(=O)[C@H](Cc3cc4ccccc4[nH]3)n3cc([C@@H](N)Cc4ccc(O)cc4)nn3)CC2)n1 (stereo not given in full)	x	33.0	x	x	x	x
CC(O)C(=O)N/N=C/c1ccccc1C(=O)O (stereo not given)	n	n	n	13.4	n	n
CCOc1cc(/C=N\NC(=O)OC(C)(C)C)ccc1OC(=O)c1ccco1	n	n	n	19	n	n
C/C(=N\Nc1nc2ccccc2s1)c1cccs1	n	n	n	n	n	n
N#Cc1c(-c2ccco2)c2c([nH]c1=S)CCCC2	n	n	n	n	n	x
C=CCn1c(SCC(=O)c2ccc(O)c(O)c2)nnc1-c1ccccc1OC	n	n	n	n	n	n
COC(=O)c1ccc(CNC(=O)COC(=O)C2CCC(C(C)(C)C)CC2)cc1 (stereo not given)	n	n	n	n	n	n
SMILES	PMI act	p47phox inh	PMI act hi M6P	HMGR II inh	Diaphorase act	Redox H2O2 prof
O=C1c2ccccc2NC2(CCCC2)N1O	n	n	n	n	n	n
O=C(/C=C1\NCC2c3ccccc3CCN2C1=O)c1ccccc1 (stereo not given)	n	n	2.6	n	n	n
Cc1c(C(=O)C(=O)N2c3ccccc3CC2C)c2ccccc2n1C (stereo not given)	n	40.5	n	n	n	n
CC(C)N1CCC(N2CCN(Cc3ccc(-c4ccc(Cl)cc4)o3)CC2CCO)CC1 (stereo not given)	n	n	n	n	n	n
CCOC(=O)C1=C(C)OC(N)=C(C#N)C1c1cc2c(cc1Br)OCO2 (stereo not given)	n	n	n	n	n	n
O=C(Nc1ccc(N2CCN(C(=O)c3cccs3)CC2)c(Cl)c1)c1cccnc1	n	n	n	11	n	n
CSc1cccc(NC(=O)CCc2ccccc2)c1	n	n	n	n	n	n
Fc1cccc(NC(=S)Nc2cccnc2)c1	n	n	n	n	n	n
CCCCNC(=O)c1ccccc1NC(=O)CCSc1ccccc1	n	n	n	15.2	n	n
CCn1ccnc1CN1CCc2c([nH]c3ccccc23)C1C1CCCCC1 (stereo not given)	x	n	x	n	x	n
C#CC(C)(CC)NC(=O)Cn1nnc(-c2cccc(C(F)(F)F)c2)n1 (stereo not given)	n	n	n	n	n	n
O=C(Oc1ccccc1O)c1cccc2ccccc12	n	n	n	18	n	n
CC(=O)c1ccc(N2Cc3ccccc3C2=NC(=O)c2cccs2)cc1	n	38.0	n	n	n	n
FC(F)(F)c1cccc(-c2nc3nc(Cl)c(Cl)nc3[nH]2)c1	x	n	x	x	x	x
C/C(CC(=O)NC1CCCCC1)=N\NC(=O)COc1ccc(C)cc1Br	n	n	n	28.4	n	n
CCCS(=O)(=O)c1nnnn1-c1cccc(OC)c1	n	n	n	n	n	n
CCOC(=O)c1c(C)c(/C=N/Nc2ccccc2)n(C)c1C	n	n	2.5	n	n	n
O=C(CCC(=O)OCC(=O)c1cccc([N+](=O)[O-])c1)Nc1cccc(Cl)c1Cl	n	n	n	n	n	n
Cc1cc2oc(=O)cc(CN3CCCc4ccccc43)c2cc1C	n	n	2.3	n	n	n
COc1ccc(Cc2nc(C(=O)NCc3ccccc3OC)cs2)cc1	n	31	n	x	n	n
COc1ccc(NC(=O)N(Cc2cc3cc(OC)ccc3[nH]c2=O)CC2CCCO2)cc1 (stereo not given)	n	n	n	n	n	n
S=C1NC2(CCCCC2)Nc2ccccc21	n	n	2.5	n	n	n
COc1ccc(C(=O)NCC(=O)N2CCc3ccccc3C2)cc1	n	79	n	n	n	n
COC(=O)CC1NCCc2cc(OC)c(OC)cc21 (stereo not given)	n	n	n	n	n	n
c1ccc(N/N=C(\Cc2ncc[nH]2)c2ccccc2)cc1	n	n	2.3	n	n	n
CC1=C(C(=O)OC(C)C)C(c2ccc(C)o2)NC(=O)N1 (stereo not given)	n	n	n	11	n	n

Screens (PubChem BioAssay)
